The assay has as its system Candida albicans. The assay can be described thus: Inhibition of Candida albicans at 100 uM concentration. The class given is functional. A digest of the protocol:
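Five C. albicans clinical isolates plus ATCC 24433, grown 48 h at 32 °C in Sabouraud dextrose broth to stationary phase, washed in distilled water. 1×10^6 yeast in water exposed to peptide at 10^-4 M final, 2 h at 37 °C; water controls. Diluted to ~100 organisms/mL, 1 mL plated on blood agar, 48 h at 37 °C, colonies counted. Triplicates.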

Non-standard residues stand in square brackets, D forms with d. Residues, ends and D or L forms follow the SMILES beside them. d2Nal = N[C@H](Cc1ccc2ccccc2c1)C(=O)O

Usually inhibition stands for the relative decrease from the control value, in per cent. Molecule `CC(C)[C@H](NC(=O)[C@@H](Cc1ccccc1)NC(=O)[C@H](CCCCN)NC(=O)CNC(=O)[C@H](Cc1c[nH]c2ccccc12)NC(=O)[C@H](CCCN=C(N)N)NC(=O)[C@H](Cc1ccccc1)NC(=O)[C@@H](N)Cc1c[nH]cn1)C(N)=O` had an inhibition at 100 µM of 90.8%.
Next, H-HFRWGKGV-NH2: 41.8%; `CC(C)[C@@H](NC(=O)[C@H]1CCCN1C(=O)[C@H](CCCCN)NC(=O)CNC(=O)[C@H](Cc1c[nH]c2ccccc12)NC(=O)[C@H](CCCN=C(N)N)NC(=O)[C@H](Cc1ccccc1)NC(=O)[C@@H](N)Cc1c[nH]cn1)C(N)=O`: 82.5%.
Next, `CC(C)[C@H](NC(=O)[C@@H](CC(=O)O)NC(=O)[C@H](CCCCN)NC(=O)CNC(=O)[C@H](Cc1c[nH]c2ccccc12)NC(=O)[C@H](CCCN=C(N)N)NC(=O)[C@H](Cc1ccccc1)NC(=O)[C@@H](N)Cc1c[nH]cn1)C(N)=O`: 5.9%; `CC(C)[C@H](NC(=O)[C@H](Cc1ccccc1)NC(=O)[C@H](CCCCN)NC(=O)CNC(=O)[C@H](Cc1c[nH]c2ccccc12)NC(=O)[C@H](CCCN=C(N)N)NC(=O)[C@@H](Cc1ccccc1)NC(=O)[C@@H](N)Cc1c[nH]cn1)C(N)=O`: 77.7%.
Next, `CC(C)[C@H](NC(=O)[C@@H](Cc1ccccc1)NC(=O)[C@H](CCCCN)NC(=O)CNC(=O)[C@H](Cc1c[nH]c2ccccc12)NC(=O)[C@H](CCCN=C(N)N)NC(=O)[C@@H](Cc1ccc2ccccc2c1)NC(=O)[C@@H](N)Cc1c[nH]cn1)C(N)=O`: 99.7%; `CC(C)[C@H](NC(=O)[C@H](CO)NC(=O)[C@H](CCCCN)NC(=O)CNC(=O)[C@H](Cc1c[nH]c2ccccc12)NC(=O)[C@H](CCCN=C(N)N)NC(=O)[C@@H](Cc1ccc2ccccc2c1)NC(=O)[C@@H](N)Cc1c[nH]cn1)C(N)=O`: 73.9%; `CC(C)[C@H](NC(=O)[C@H](CC(=O)O)NC(=O)[C@H](CCCCN)NC(=O)CNC(=O)[C@H](Cc1c[nH]c2ccccc12)NC(=O)[C@H](CCCN=C(N)N)NC(=O)[C@H](Cc1ccccc1)NC(=O)[C@@H](N)Cc1c[nH]cn1)C(N)=O`: 15.7%.
As to H-HFRWGKPL-NH2, the inhibition at 100 µM turned out to be 87.4%.
Next, H-HFRWGKPA-NH2: 68.4%; `CC(C)[C@H](NC(=O)[C@H](CCC(=O)O)NC(=O)[C@H](CCCCN)NC(=O)CNC(=O)[C@H](Cc1c[nH]c2ccccc12)NC(=O)[C@H](CCCN=C(N)N)NC(=O)[C@@H](Cc1ccc2ccccc2c1)NC(=O)[C@@H](N)Cc1c[nH]cn1)C(N)=O`: 32.3%.
Next, `CC(C)[C@H](NC(=O)[C@@H](CC(=O)O)NC(=O)[C@H](CCCCN)NC(=O)CNC(=O)[C@H](Cc1c[nH]c2ccccc12)NC(=O)[C@H](CCCN=C(N)N)NC(=O)[C@@H](Cc1ccccc1)NC(=O)[C@@H](N)Cc1c[nH]cn1)C(N)=O`: 3.7%; `CC(C)[C@H](NC(=O)[C@H](Cc1ccccc1)NC(=O)[C@H](CCCCN)NC(=O)CNC(=O)[C@H](Cc1c[nH]c2ccccc12)NC(=O)[C@H](CCCNC(=N)N)NC(=O)[C@H](Cc1ccccc1)NC(=O)[C@@H](N)Cc1cnc[nH]1)C(N)=O`: 97.5%.
In the case of `CC(C)[C@H](NC(=O)[C@H](CCCCN)NC(=O)[C@H](CCCCN)NC(=O)CNC(=O)[C@H](Cc1c[nH]c2ccccc12)NC(=O)[C@H](CCCN=C(N)N)NC(=O)[C@@H](Cc1ccc2ccccc2c1)NC(=O)[C@@H](N)Cc1c[nH]cn1)C(N)=O`, the inhibition at 100 µM worked out at 83.8%.
As for `CC(C)[C@H](NC(=O)CNC(=O)[C@H](CCCCN)NC(=O)CNC(=O)[C@H](Cc1c[nH]c2ccccc12)NC(=O)[C@H](CCCN=C(N)N)NC(=O)[C@@H](Cc1ccc2ccccc2c1)NC(=O)[C@@H](N)Cc1c[nH]cn1)C(N)=O`, the inhibition at 100 µM came out at 36.2%.
Next, H-HFRWGAPV-NH2: 26.2%; `CC(C)[C@H](NC(=O)[C@@H]1CCCN1C(=O)[C@H](CCCCN)NC(=O)CNC(=O)[C@H](Cc1c[nH]c2ccccc12)NC(=O)[C@H](CCCN=C(N)N)NC(=O)[C@@H](Cc1ccc2ccccc2c1)NC(=O)[C@@H](N)Cc1c[nH]cn1)C(N)=O` (H-H[d2Nal]RWGKPV-NH2): 95.3%.
Next, H-HFRWGKSV-NH2: 32.3%; `CC(C)[C@H](NC(=O)[C@H](C)NC(=O)[C@H](CCCCN)NC(=O)CNC(=O)[C@H](Cc1c[nH]c2ccccc12)NC(=O)[C@H](CCCN=C(N)N)NC(=O)[C@@H](Cc1ccc2ccccc2c1)NC(=O)[C@@H](N)Cc1c[nH]cn1)C(N)=O`: 69.2%; `CC(C)[C@H](NC(=O)[C@H](Cc1ccccc1)NC(=O)[C@H](CCCCN)NC(=O)CNC(=O)[C@H](Cc1c[nH]c2ccccc12)NC(=O)[C@H](CCCN=C(N)N)NC(=O)[C@@H](Cc1ccc2ccccc2c1)NC(=O)[C@@H](N)Cc1c[nH]cn1)C(N)=O`: 67.7%.
To H-HFRWGKEV-NH2 belongs 11.2%.
In turn, H-HFRWGKKV-NH2 registered an inhibition at 100 µM of 41%.
Next, `CC(C)[C@H](NC(=O)[C@H](C)NC(=O)[C@H](CCCCN)NC(=O)CNC(=O)[C@H](Cc1c[nH]c2ccccc12)NC(=O)[C@H](CCCN=C(N)N)NC(=O)[C@H](Cc1ccccc1)NC(=O)[C@@H](N)Cc1c[nH]cn1)C(N)=O`: 46.1%; `CC(C)[C@H](NC(=O)[C@H]1CCCN1C(=O)[C@H](CCCCN)NC(=O)CNC(=O)[C@H](Cc1c[nH]c2ccccc12)NC(=O)[C@H](CCCN=C(N)N)NC(=O)[C@@H](Cc1ccccc1)NC(=O)[C@@H](N)Cc1c[nH]cn1)C(N)=O`: 80.5%.
To `CC(C)[C@H](NC(=O)[C@H](CC(=O)O)NC(=O)[C@H](CCCCN)NC(=O)CNC(=O)[C@H](Cc1c[nH]c2ccccc12)NC(=O)[C@H](CCCN=C(N)N)NC(=O)[C@@H](Cc1ccc2ccccc2c1)NC(=O)[C@@H](N)Cc1c[nH]cn1)C(N)=O` belongs 16.8%; to `CC(C)[C@H](NC(=O)[C@@H](C)NC(=O)[C@H](CCCCN)NC(=O)CNC(=O)[C@H](Cc1c[nH]c2ccccc12)NC(=O)[C@H](CCCN=C(N)N)NC(=O)[C@@H](Cc1ccc2ccccc2c1)NC(=O)[C@@H](N)Cc1c[nH]cn1)C(N)=O`, 28%; to `CC(C)[C@H](NC(=O)[C@@H](C)NC(=O)[C@H](CCCCN)NC(=O)CNC(=O)[C@H](Cc1c[nH]c2ccccc12)NC(=O)[C@H](CCCN=C(N)N)NC(=O)[C@H](Cc1ccccc1)NC(=O)[C@@H](N)Cc1c[nH]cn1)C(N)=O`, 12.8%.
To `CC(C)[C@H](NC(=O)[C@@H](Cc1ccccc1)NC(=O)[C@H](CCCCN)NC(=O)CNC(=O)[C@H](Cc1c[nH]c2ccccc12)NC(=O)[C@H](CCCN=C(N)N)NC(=O)[C@@H](Cc1ccccc1)NC(=O)[C@@H](N)Cc1c[nH]cn1)C(N)=O` belongs 89.6%.

The values above are taken from ChEMBL document CHEMBL1145778, “Novel alpha-melanocyte stimulating hormone peptide analogues with high candidacidal activity” (2003).
